# Source: PubChem BioAssay
# Activity calls are given as the source filed them.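 Rule for the calls, unless noted: active = viability loss from added drug above about 55%, and viability with drug at most 40%, in both replicates (limit read from the data, passing the limit was not always enough); inconclusive = both conditions met in only one replicate; inactive = neither replicate meets both conditions.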
# Assays:
# [1] = target: Pantothenate synthetase (Mycobacterium tuberculosis (strain ATCC 25618 / H37Rv)) (UniProt P9WIL5); assay: Recombinant Mtb pantothenate synthetase (PanC) inhibitors, coupled enzyme, confirmatory (AID 375; call rule not given here;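 note: 0% = full reaction with vehicle and 100% = no enzyme background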); conditions: coupled enzyme assay; at 10 µM, stronger effect = higher value
# Sequence of Pantothenate synthetase (Mycobacterium tuberculosis (strain ATCC 25618 / H37Rv)) (P9WIL5 whole entry, looked up): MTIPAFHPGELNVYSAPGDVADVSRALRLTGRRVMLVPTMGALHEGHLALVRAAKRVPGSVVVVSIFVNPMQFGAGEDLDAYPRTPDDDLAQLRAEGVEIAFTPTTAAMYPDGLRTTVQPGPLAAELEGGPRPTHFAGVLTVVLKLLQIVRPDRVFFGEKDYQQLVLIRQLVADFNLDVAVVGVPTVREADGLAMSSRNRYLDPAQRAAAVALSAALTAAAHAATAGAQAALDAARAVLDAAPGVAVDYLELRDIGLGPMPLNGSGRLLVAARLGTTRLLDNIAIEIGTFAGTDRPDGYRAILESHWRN
# [2] = reducers of endogenous Her2 protein level, primary screen, SKBR3 breast tumor cells, AlphaScreen, ATP viability (AID 461;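 active = Her2 level under about 52% in both replicate screens, with viability over 70% of control, limit read from the data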;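 for Her2 level: lower value means less Her2 protein in the cells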;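 for viability: percent of carrier control wells set as 100% viability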); conditions: 18-24 h, measured here: SKBR3 viability, ATP luminescence, at 10 µM
# [3] = target: Receptor tyrosine-protein kinase erbB-2 (Homo sapiens) (UniProt P04626); assay: as above; conditions: 18-24 h, at 10 µM, stronger effect = lower value
# Sequence of Receptor tyrosine-protein kinase erbB-2 (Homo sapiens) (P04626 whole entry, looked up): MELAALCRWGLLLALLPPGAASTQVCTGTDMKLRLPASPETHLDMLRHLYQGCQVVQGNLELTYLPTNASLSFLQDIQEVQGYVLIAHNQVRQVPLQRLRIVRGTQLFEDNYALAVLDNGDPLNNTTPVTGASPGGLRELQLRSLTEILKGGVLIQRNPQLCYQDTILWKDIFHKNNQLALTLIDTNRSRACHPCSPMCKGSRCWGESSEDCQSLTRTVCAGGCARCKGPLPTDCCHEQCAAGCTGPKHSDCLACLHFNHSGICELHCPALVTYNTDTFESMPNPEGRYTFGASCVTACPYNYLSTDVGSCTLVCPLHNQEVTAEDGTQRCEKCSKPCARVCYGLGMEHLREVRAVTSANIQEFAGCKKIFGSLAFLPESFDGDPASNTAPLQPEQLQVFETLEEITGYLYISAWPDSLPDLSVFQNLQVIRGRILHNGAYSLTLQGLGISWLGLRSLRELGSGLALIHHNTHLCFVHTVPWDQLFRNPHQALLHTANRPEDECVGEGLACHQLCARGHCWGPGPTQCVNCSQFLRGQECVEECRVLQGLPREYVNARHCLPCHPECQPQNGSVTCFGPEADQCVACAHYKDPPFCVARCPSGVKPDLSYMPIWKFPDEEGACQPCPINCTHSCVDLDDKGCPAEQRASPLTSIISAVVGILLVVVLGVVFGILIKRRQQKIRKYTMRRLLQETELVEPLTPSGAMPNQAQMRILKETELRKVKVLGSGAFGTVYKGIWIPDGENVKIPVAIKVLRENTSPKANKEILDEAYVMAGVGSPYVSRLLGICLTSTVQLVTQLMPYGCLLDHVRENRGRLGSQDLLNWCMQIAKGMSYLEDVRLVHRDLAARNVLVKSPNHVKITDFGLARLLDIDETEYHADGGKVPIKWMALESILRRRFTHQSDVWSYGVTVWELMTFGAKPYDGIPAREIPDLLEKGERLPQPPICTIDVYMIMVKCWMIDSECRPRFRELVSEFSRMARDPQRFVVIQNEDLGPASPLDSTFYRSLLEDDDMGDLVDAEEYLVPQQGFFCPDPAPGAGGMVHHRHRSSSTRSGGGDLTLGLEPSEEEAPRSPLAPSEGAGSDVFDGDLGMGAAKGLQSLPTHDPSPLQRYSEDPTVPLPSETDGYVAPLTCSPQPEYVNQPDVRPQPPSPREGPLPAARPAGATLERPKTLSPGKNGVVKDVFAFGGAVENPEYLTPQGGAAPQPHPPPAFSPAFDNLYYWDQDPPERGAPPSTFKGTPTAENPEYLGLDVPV
# [4] = SK-BR-3 cell growth inhibitors, pilot screen, 24 h, human (AID 572;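 active = viability at or below 10% of carrier control in both of two separate runs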;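 note: compound exposure lasted between 18 and 24 h rather than exactly 24 h; 100% = carrier-treated control wells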); conditions: SK-BR-3 viability, CellTiter-Glo luminescence, at 10 µM, stronger effect = lower value
# [5] = HUVEC growth inhibition – cell-based, human, primary screen (AID 575;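 active = viability at or below 30% in both replicate assays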;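 note: 100% = median of untreated cell wells with 0.1% DMSO on each plate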); conditions: HUVEC proliferation, CellTiter-Glo luminescence, 72 h; at 10 µM; stronger effect = lower value
# Procedure, shortened: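 material = primary HUVEC, no more than 12 passages | input = 1250 cells per well | controls = vehicle and MePR control wells | measured by = CTG luminescence | times = 72 h compound incubation | format = collagen-coated 384-well format | read-out = % viability vs DMSO wells | doses = single 10 µM dose, 0.1% DMSO, from 5x medium stock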
# [6] = growth inhibitors of H69AR lung tumor, primary screen, human, duplicate replicates (AID 580;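 active = viability at or under a set limit in both replicates, limit being median viability minus 3 SD, cut at about 48% in these data, passing the limit was not always enough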;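 note: 100% = mean luminescence of untreated wells and 0% = no signal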); conditions: H69AR lung tumor cells viability, ATP luminescence, 72 h; at 10 µM; stronger effect = lower value
# [7] = reversal of MRP1-mediated doxorubicin resistance, pilot screen, H69AR cells, doxorubicin co-treatment (AID 601); conditions: CellTiter-Glo, 72 h, at 10 µM; for differential viability (reversal): stronger effect = higher value
# [8] = 384-well plate pilot, post-Golgi transport modulator project, inhibition of yeast transport mutant growth (AID 636; in the data active = inhibition above about 31%); conditions: absorbance 615 nm, about 18 h, stronger effect = higher value
# [9] = growth suppression of yeast trafficking mutant, preliminary HTS, modulators of trafficking downstream of Golgi apparatus project, 1536-format plate, OD 615 nm (AID 637; in the data active = inhibition above about 30%); conditions: yeast transport mutant growth, absorbance 615 nm, 18 h; stronger effect = higher value
# [10] = H69AR cells + 2 uM doxorubicin, measured here: viability with 2 uM doxorubicin, stronger effect = lower value
# [11] = H69AR cells, compound alone cytotoxicity
SMILES,inhibition [1],viability [2],Her2 level [3],viability [4],viability [5],viability [6],differential viability (reversal) ([7]; H69AR cells + 2 uM doxorubicin),"viability [7, 10]","viability [7, 11]",inhibition [8],inhibition [9]
Cc1nn(-c2ccccc2)c2c1CC1(C(=O)N(C)C(=O)N(C)C1=O)C1CCCCN21 (stereo not given),0% (inactive),97%,114% (inactive),97% (inactive),91.7% (inactive),84.7% (inactive),-12% (inactive),96.7%,84.7%,-4.86% (inactive),-2.13% (inactive)
CCN1CCN(Cc2cc(Br)cc(OC)c2O)CC1,7% (inactive),93.5%,114% (inactive),93.5% (inactive),110% (inactive),94.2% (inactive),-2.88% (inactive),97.1%,94.2%,-3.2% (inactive),-6.19% (inactive)
NC(=O)OCCSc1nnc(-c2cccc(C(N)=S)c2)o1,2% (inactive),103%,88% (inactive),103% (inactive),108% (inactive),105% (inactive),13.7% (inactive),91%,105%,-6% (inactive),0.65% (inactive)
C=CCn1c(O)c(C(C)=NCc2cccnc2)c(=O)[nH]c1=O,0% (inactive),104%,113% (inactive),104% (inactive),88.1% (inactive),92.2% (inactive),4.8% (inactive),87.4%,92.2%,-6.49% (inactive),-1.33% (inactive)
Cc1cc(N2C(=O)C3CCCN3C2c2cccc(Cl)c2)no1 (stereo not given),4% (inactive),95%,96.5% (inactive),95% (inactive),89.3% (inactive),109% (inactive),21% (inactive),88%,109%,-0.13% (inactive),-0.97% (inactive)
